Converted amounts (≈) assume the structure as drawn.
Legend:
Candida albicans [1] = test: Ratio of the in vitro minimal inhibitory to that of bifonazole against Candida albicans (MIC(compound)/MIC(bifonazole)); type: functional
How it was run: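 Broth microdilution per NCCLS M27-A2 against 12 Candida albicans strains (AIDS oropharyngeal, HIV vulvovaginitis isolates, ATCC 24433 and 20891, lab strains 3153 and CA2). Inoculum ~10^4 cells/mL in RPMI 1640, pH 7.0; DMSO stocks 6.4 mg/mL, twofold dilutions 0.016–64 μg/mL; read at 24 h, 28 °C, no visible growth. Mean MIC over strains converted to μmol/mL, divided by bifonazole MIC.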

Candida albicans [2] = test: In vitro concentration causing 90% inhibition of Candida albicans with percentage of resistant strains %R = 41.66 (MIC > 64 ug/mL) at a range of 0.5-2 ug/mL; type: functional
Candida albicans [3] = test: In vitro minimal inhibitory concentration against Candida albicans with percentage of resistant strains %R = 41.66 (MIC > 64 ug/mL) at a range of 0.5-2 ug/mL; type: functional
Candida albicans [4] = test: In vitro concentration causing 50% inhibition of Candida albicans with percentage of resistant strains %R = 41.66 (MIC > 64 ug/mL) at a range of 0.5-2 ug/mL; type: functional
Candida albicans [5] = test: In vitro concentration causing 50% inhibition of Candida albicans with percentage of resistant strains %R = 100 (MIC > 64 ug/mL) at a range > 64; type: functional
Candida albicans [6] = test: In vitro concentration causing 90% inhibition of Candida albicans with percentage of resistant strains %R = 100 (MIC > 64 ug/mL) at a range > 64; type: functional
Candida albicans [7] = test: In vitro minimal inhibitory concentration against Candida albicans with percentage of resistant strains %R = 100 (MIC > 64 ug/mL) at a range > 64; type: functional
Candida albicans [8] = test: In vitro minimal inhibitory concentration against Candida albicans with percentage of resistant strains %R = 33.33 (MIC > 64 ug/mL) at a range of 0.25-2 ug/mL; type: functional
Candida albicans [9] = test: In vitro concentration causing 50% inhibition of Candida albicans with percentage of resistant strains %R = 33.33 (MIC > 64 ug/mL) at a range of 0.25-2 ug/mL; type: functional
Candida albicans [10] = test: In vitro concentration causing 90% inhibition of Candida albicans with percentage of resistant strains %R = 33.33 (MIC > 64 ug/mL) at a range of 0.25-2 ug/mL; type: functional
Candida albicans [11] = test: In vitro concentration causing 90% inhibition of Candida albicans with percentage of resistant strains %R = 50 (MIC > 64 ug/mL) at a range of 0.5-16 ug/mL; type: functional
Candida albicans [12] = test: In vitro minimal inhibitory concentration against Candida albicans with percentage of resistant strains %R = 50 (MIC > 64 ug/mL) at a range of 0.5-16 ug/mL; type: functional
Candida albicans [13] = test: In vitro concentration causing 50% inhibition of Candida albicans with percentage of resistant strains %R = 50 (MIC > 64 ug/mL) at a range of 0.5-16 ug/mL; type: functional
Candida albicans [14] = test: In vitro minimal inhibitory concentration against Candida albicans with percentage of resistant strains %R = 66 (MIC > 64 ug/mL) at a range of 2-8 ug/mL; type: functional
Candida albicans [15] = test: In vitro concentration causing 90% inhibition of Candida albicans with percentage of resistant strains %R = 66 (MIC > 64 ug/mL) at a range of 2-8 ug/mL; type: functional
Candida albicans [16] = test: In vitro concentration causing 50% inhibition of Candida albicans with percentage of resistant strains %R = 66 (MIC > 64 ug/mL) at a range of 2-8 ug/mL; type: functional
Candida albicans [17] = test: In vitro concentration causing 50% inhibition of Candida albicans with percentage of resistant strains %R = 50 (MIC > 64 ug/mL) at a range of 0.5-2 ug/mL; type: functional
Candida albicans [18] = test: In vitro concentration causing 90% inhibition of Candida albicans with percentage of resistant strains %R = 50 (MIC > 64 ug/mL) at a range of 0.5-2 ug/mL; type: functional
Candida albicans [19] = test: In vitro minimal inhibitory concentration against Candida albicans with percentage of resistant strains %R = 50 (MIC > 64 ug/mL) at a range of 0.5-2 ug/mL; type: functional
Candida albicans [20] = test: In vitro minimal inhibitory concentration against Candida albicans with percentage of resistant strains %R = 33.33 (MIC > 64 ug/mL) at a range of 1-4 ug/mL; type: functional
Candida albicans [21] = test: In vitro concentration causing 90% inhibition of Candida albicans with percentage of resistant strains %R = 33.33 (MIC > 64 ug/mL) at a range of 1-4 ug/mL; type: functional
Candida albicans [22] = test: In vitro concentration causing 50% inhibition of Candida albicans with percentage of resistant strains %R = 33.33 (MIC > 64 ug/mL) at a range of 1-4 ug/mL; type: functional
Candida albicans [23] = test: In vitro concentration causing 90% inhibition of Candida albicans with percentage of resistant strains %R = 0 (MIC > 64 ug/mL) at a range of 0.062-2 ug/mL; type: functional
Candida albicans [24] = test: In vitro concentration causing 50% inhibition of Candida albicans with percentage of resistant strains %R = 0 (MIC > 64 ug/mL) at a range of 0.062-2 ug/mL; type: functional
Candida albicans [25] = test: In vitro minimal inhibitory concentration against Candida albicans with percentage of resistant strains %R = 0 (MIC > 64 ug/mL) at a range of 0.062-2 ug/mL; type: functional
Candida albicans [26] = test: In vitro concentration causing 50% inhibition of Candida albicans with percentage of resistant strains %R = 16 (MIC > 64 ug/mL) at a range of 2-32 ug/mL; type: functional
Candida albicans [27] = test: In vitro minimal inhibitory concentration against Candida albicans with percentage of resistant strains %R = 16 (MIC > 64 ug/mL) at a range of 2-32 ug/mL; type: functional
Candida albicans [28] = test: In vitro concentration causing 90% inhibition of Candida albicans with percentage of resistant strains %R = 16 (MIC > 64 ug/mL) at a range of 2-32 ug/mL; type: functional
Candida albicans [29] = test: In vitro concentration causing 50% inhibition of Candida albicans with percentage of resistant strains %R = 10 (MIC > 64 ug/mL) at a range of 0.5-8 ug/mL; type: functional
Candida albicans [30] = test: Ratio of the in vitro minimal inhibitory concentrations to that of bifonazole against Candida albicans (MIC(compound)/MIC(bifonazole)); type: functional
Candida albicans [31] = test: In vitro minimal inhibitory concentration against Candida albicans with percentage of resistant strains %R = 10 (MIC > 64 ug/mL) at a range of 0.5-8 ug/mL; type: functional
Candida albicans [32] = test: In vitro concentration causing 90% inhibition of Candida albicans with percentage of resistant strains %R = 10 (MIC > 64 ug/mL) at a range of 0.5-8 ug/mL; type: functional
Candida albicans [33] = test: In vitro concentration causing 50% inhibition of Candida albicans with percentage of resistant strains %R = 45.45 (MIC > 64 ug/mL) at a range of 0.125-0.5 ug/mL; type: functional
Candida albicans [34] = test: In vitro concentration causing 90% inhibition of Candida albicans with percentage of resistant strains %R = 45.45 (MIC > 64 ug/mL) at a range of 0.125-0.5 ug/mL; type: functional
Candida albicans [35] = test: In vitro minimal inhibitory concentration against Candida albicans with percentage of resistant strains %R = 45.45 (MIC > 64 ug/mL) at a range of 0.125-0.5 ug/mL; type: functional
Candida albicans [36] = test: In vitro minimal inhibitory concentration against Candida albicans with percentage of resistant strains %R = 25 (MIC > 64 ug/mL) at a range of 0.062-0.25 ug/mL; type: functional
Candida albicans [37] = test: In vitro concentration causing 50% inhibition of Candida albicans with percentage of resistant strains %R = 25 (MIC > 64 ug/mL) at a range of 0.062-0.25 ug/mL; type: functional
Candida albicans [38] = test: In vitro concentration causing 90% inhibition of Candida albicans with percentage of resistant strains %R = 25 (MIC > 64 ug/mL) at a range of 0.062-0.25 ug/mL; type: functional
Candida albicans [39] = test: microbe, parasite or virus in culture
Candida albicans [40] = test: In vitro concentration causing 50% inhibition of Candida albicans with percentage of resistant strains %R = 33.33 (MIC > 64 ug/mL) at a range of 0.062-2 ug/mL; type: functional
Candida albicans [41] = test: In vitro concentration causing 90% inhibition of Candida albicans with percentage of resistant strains %R = 33.33 (MIC > 64 ug/mL) at a range of 0.062-2 ug/mL; type: functional

CCn1cc(-c2ccc(Cl)cc2Cl)c(C(c2ccc(Cl)cc2Cl)n2ccnc2)c1 (stereo not given)
Ratio (Candida albicans [1]): 0.23
MIC90 (Candida albicans [2]): 2 µg/mL (≈ 4.3 µM)
MIC (Candida albicans [3]): 1.21 µg/mL (≈ 2.6 µM)
MIC50 (Candida albicans [4]): 1 µg/mL (≈ 2.15 µM)

CCCn1cc(-c2ccc(Cl)cc2Cl)c(C(c2ccc(Cl)cc2Cl)n2ccnc2)c1 (stereo not given)
MIC50 (Candida albicans [5]): > 64 µg/mL
MIC90 (Candida albicans [6]): > 64 µg/mL
MIC (Candida albicans [7]): > 64 µg/mL

Cc1ccc(C(c2cn(C)cc2-c2ccc(Cl)c(Cl)c2)n2ccnc2)cc1 (stereo not given)
Ratio (Candida albicans [1]): 0.19
MIC (Candida albicans [8]): 0.87 µg/mL (≈ 2.2 µM)
MIC50 (Candida albicans [9]): 0.5 µg/mL (≈ 1.26 µM)
MIC90 (Candida albicans [10]): 2 µg/mL (≈ 5.05 µM)

Cn1cc(-c2cccc3ccccc23)c(C(c2ccc(Cl)cc2Cl)n2ccnc2)c1 (stereo not given)
MIC90 (Candida albicans [11]): 16 µg/mL (≈ 37 µM)
Ratio (Candida albicans [1]): 0.94
MIC (Candida albicans [12]): 4.58 µg/mL (≈ 10.6 µM)
MIC50 (Candida albicans [13]): 4 µg/mL (≈ 9.25 µM)

CCn1cc(-c2cccc3ccccc23)c(C(c2ccc(Cl)cc2Cl)n2ccnc2)c1 (stereo not given)
MIC (Candida albicans [14]): 5.5 µg/mL (≈ 12.3 µM)
Ratio (Candida albicans [1]): 1.1
MIC90 (Candida albicans [15]): 8 µg/mL (≈ 17.9 µM)
MIC50 (Candida albicans [16]): 4 µg/mL (≈ 8.96 µM)

Clc1ccc(C(c2c[nH]cc2-c2cccc3ccccc23)n2ccnc2)c(Cl)c1 (stereo not given)
MIC50 (Candida albicans [17]): 0.5 µg/mL (≈ 1.2 µM)
Ratio (Candida albicans [1]): 0.21
MIC90 (Candida albicans [18]): 2 µg/mL (≈ 4.78 µM)
MIC (Candida albicans [19]): 1 µg/mL (≈ 2.39 µM)

Cn1cc(-c2ccc(-n3cccc3)cc2)c(C(c2ccc(Cl)cc2Cl)n2ccnc2)c1 (stereo not given)
MIC (Candida albicans [20]): 3.12 µg/mL (≈ 6.97 µM)
MIC90 (Candida albicans [21]): 4 µg/mL (≈ 8.94 µM)
Ratio (Candida albicans [1]): 0.62
MIC50 (Candida albicans [22]): 4 µg/mL (≈ 8.94 µM)

C=CCn1cc(-c2ccc(Cl)cc2Cl)c(C(c2ccc(Cl)cc2Cl)n2ccnc2)c1 (stereo not given)
MIC90 (Candida albicans [23]): 1 µg/mL (≈ 2.1 µM)
Ratio (Candida albicans [1]): 0.12
MIC50 (Candida albicans [24]): 0.25 µg/mL (≈ 0.524 µM)
MIC (Candida albicans [25]): 0.65 µg/mL (≈ 1.36 µM)

Cn1cc(-c2ccc(Cl)cc2Cl)c(C(c2ccc(Cl)cc2Cl)n2ccnc2)c1 (stereo not given)
MIC50 (Candida albicans [26]): 8 µg/mL (≈ 17.7 µM)
Ratio (Candida albicans [1]): 2.9
MIC (Candida albicans [27]): 14.6 µg/mL (≈ 32.4 µM)
MIC90 (Candida albicans [28]): 32 µg/mL (≈ 70.9 µM)

c1ccc(-c2ccc(C(c3ccccc3)n3ccnc3)cc2)cc1 (stereo not given) [BIFONAZOLE]
MIC50 (Candida albicans [29]): 2 µg/mL (≈ 6.44 µM)
Ratio (Candida albicans [30]): 1
MIC (Candida albicans [31]): 3.5 µg/mL (≈ 11.3 µM)
MIC90 (Candida albicans [32]): 8 µg/mL (≈ 25.8 µM)

OC(Cn1cncn1)(Cn1cncn1)c1ccc(F)cc1F [FLUCONAZOLE]
MIC50 (Candida albicans [33]): 0.25 µg/mL (≈ 0.816 µM)
MIC90 (Candida albicans [34]): 0.5 µg/mL (≈ 1.63 µM)
Ratio (Candida albicans [1]): 0.069
MIC (Candida albicans [35]): 0.24 µg/mL (≈ 0.784 µM)

CCC(C)n1ncn(-c2ccc(N3CCN(c4ccc(OC[C@H]5CO[C@](Cn6cncn6)(c6ccc(Cl)cc6Cl)O5)cc4)CC3)cc2)c1=O (stereo not given in full) [ITRACONAZOLE]
MIC (Candida albicans [36]): 0.096 µg/mL (≈ 0.136 µM)
MIC50 (Candida albicans [37]): 0.062 µg/mL (≈ 0.0879 µM)
MIC90 (Candida albicans [38]): 0.125 µg/mL (≈ 0.177 µM)

Clc1ccc(COC(Cn2ccnc2)c2ccc(Cl)cc2Cl)c(Cl)c1 (stereo not given) [MICONAZOLE]
MIC (Candida albicans [39]): 0.65 µg/mL (≈ 1.56 µM)
MIC50 (Candida albicans [40]): 0.062 µg/mL (≈ 0.149 µM)
Ratio (Candida albicans [1]): 0.14
MIC90 (Candida albicans [41]): 1 µg/mL (≈ 2.4 µM)
